Assay results gathered from unrelated publications.
Compare with care: the assays were run in different laboratories.
Target: Discoidin domain-containing receptor 2 (DDR2, Homo sapiens, UniProt Q16832)
One construct used (Q16832 22-855): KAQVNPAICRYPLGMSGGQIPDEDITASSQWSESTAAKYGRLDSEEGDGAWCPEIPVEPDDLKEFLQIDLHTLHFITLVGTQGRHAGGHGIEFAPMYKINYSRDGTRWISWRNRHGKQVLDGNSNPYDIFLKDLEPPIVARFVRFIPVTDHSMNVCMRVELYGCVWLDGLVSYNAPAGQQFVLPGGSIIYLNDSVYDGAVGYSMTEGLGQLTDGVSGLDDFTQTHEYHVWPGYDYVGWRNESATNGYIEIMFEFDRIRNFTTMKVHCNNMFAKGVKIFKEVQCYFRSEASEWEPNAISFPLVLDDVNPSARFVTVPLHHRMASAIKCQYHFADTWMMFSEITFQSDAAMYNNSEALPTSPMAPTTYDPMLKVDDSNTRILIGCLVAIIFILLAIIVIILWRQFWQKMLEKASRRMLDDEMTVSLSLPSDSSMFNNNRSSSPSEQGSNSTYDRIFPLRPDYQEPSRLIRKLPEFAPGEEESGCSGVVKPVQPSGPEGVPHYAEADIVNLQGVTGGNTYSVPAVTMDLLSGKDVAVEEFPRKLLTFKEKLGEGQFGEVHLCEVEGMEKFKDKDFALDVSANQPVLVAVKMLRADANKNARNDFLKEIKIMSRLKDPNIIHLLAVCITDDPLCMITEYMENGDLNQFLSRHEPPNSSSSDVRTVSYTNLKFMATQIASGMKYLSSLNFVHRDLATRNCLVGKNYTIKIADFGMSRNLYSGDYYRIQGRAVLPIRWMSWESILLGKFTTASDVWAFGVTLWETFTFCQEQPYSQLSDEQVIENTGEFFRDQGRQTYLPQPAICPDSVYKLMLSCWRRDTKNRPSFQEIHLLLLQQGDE

Compound | read-out | action | method | tested at | endpoint | value
FC(F)(F)c1ccc2c(c1)nc(-c1cccnc1)n2C1CC1 | cell-free assay |  | competition with immobilised ligand | 1 µM | remaining binding | 100%
CC(C)(O)[C@H]1CC[C@H](Nc2ccc3ncc(-c4cccc(C(F)(F)F)c4)n3n2)CC1 | enzyme activity | inhibitor |  | 1 µM | remaining activity | 49.5%
CNC(=O)c1cc(Oc2ccc(NC(=O)Nc3ccc(Cl)c(C(F)(F)F)c3)cc2)ccn1 | enzyme activity | inhibitor |  | 0.3 µM | inhibition | 108%
COc1cc(Nc2cnc(C#N)c(O[C@H](C)CN(C)C)n2)ncc1-c1cnn(C)c1 | enzyme activity | inhibitor | radiometric | 1 µM | remaining activity | 95%
O=C(NCc1ncc(C(F)(F)F)cc1Cl)c1ccc2c(c1)C1(CCS(=O)(=O)CC1)[C@H](C1CC1)N2S(=O)(=O)c1ccc(F)cc1 | cell-free assay |  | competition with immobilised ligand | 1 µM | remaining binding | 78%
CCN(CC)CCNC(=O)c1c(C)[nH]c(/C=C2\C(=O)Nc3ccc(F)cc32)c1C | enzyme activity | inhibitor |  | 10 µM | inhibition | 31%
CC(C)(C)c1nc(-c2cccc(NS(=O)(=O)c3c(F)cccc3F)c2F)c(-c2ccnc(N)n2)s1 | enzyme activity | inhibitor | radiometric | 1 µM | remaining activity | 14%
O=C(NC[C@@H]1[C@H]2CN(C(=O)OCc3cc(C(F)(F)F)cc(C(F)(F)F)c3)C[C@@H]12)c1ccc2[nH]nnc2c1 | cell-free assay |  | competition with immobilised ligand | 1 µM | remaining binding | 82%
Cc1ccc(C(=O)Nc2ccc(CN3CCN(C)CC3)c(C(F)(F)F)c2)cc1C#Cc1cnc2cccnn12 | cell-free assay |  |  | 23.5 nM | remaining signal | 0.3%
CN(C)c1ncnc(-c2ccc3nc(Nc4cc(CN5CCN(C(=O)CC(F)(F)F)CC5)ccn4)[nH]c3c2)c1Cl | cell-free assay |  | competition with immobilised ligand | 1 µM | remaining binding | 71%
COc1cc2nccc(Oc3ccc(NC(=O)c4c5n(n(-c6ccc(F)cc6)c4=O)CCCC5)cc3)c2cc1OC | enzyme activity | inhibitor |  | 0.1 µM | inhibition | 20%
Cc1noc([C@H]2C[C@@H](c3ccc(C(F)(F)F)cc3)CN(C(=O)N3CCS(=O)(=O)C3)C2)n1 | cell-free assay |  | competition with immobilised ligand | 1 µM | remaining binding | 74%
COc1cc(/C=C/C(=O)CC(=O)/C=C/c2ccc(O)c(OC)c2)ccc1O | enzyme activity | inhibitor |  | 1 µM | activity vs control | 109%
Cc1ccc(C(=O)NCc2ccsc2)cc1C#Cc1cn(C(C)C)c2ncnc(N)c12 | enzyme activity | inhibitor |  | 1 µM | activity vs control | 4%
Cc1cc(NC(=O)c2cccc3cc(-c4cccc5[nH]nc(N)c45)ccc23)ccc1F | enzyme activity | inhibitor |  | 0.1 µM | activity vs control | 60%
CCN(CC)c1ccc(C2=NNC(=O)CC2C)cc1[N+](=O)[O-] (stereo not drawn) | enzyme activity | inhibitor |  | 10 µM | remaining activity | 100%
O=C1NC(=O)c2cc(Nc3ccc(F)cc3)c(Nc3ccc(F)cc3)cc21 | cell-free assay |  |  | 0.5 µM | remaining signal | 99.6%
CCN(CC)CCNC(=O)c1c(C)[nH]c(/C=C2\C(=O)Nc3ccc(F)cc32)c1C | enzyme activity | inhibitor |  | 1 µM | remaining activity | 103%
CC/C(=N\NC(=O)NCc1cccc(O)c1)c1ccc(O)c(C)c1O | enzyme activity | inhibitor |  | 0.1 µM | inhibition | 0.1%
Cc1cc(NC(=O)c2cccc(S(F)(F)(F)(F)F)c2)cc(-n2ccn3nc(-c4cccnc4)cc23)c1 | cell-free assay |  | competition with immobilised ligand | 1 µM | remaining binding | 18.2%
Cc1[nH]c(/C=C2\C(=O)Nc3ccc(F)cc32)c(C)c1C(=O)N[C@H]1CCN(C(=O)N(C)C)C1 | enzyme activity | inhibitor |  | 1 µM | remaining activity | 107%
CNC(=O)Nc1ccc2c(c1)CC[C@@]21OC(=O)N(CC(=O)N(Cc2ccc(F)cc2)[C@@H](C)C(F)(F)F)C1=O | cell-free assay |  | competition with immobilised ligand | 1 µM | remaining binding | 75%
N#CCCc1ccc2c(c1)-c1[nH]c3ccc([N+](=O)[O-])cc3c1CC(=O)N2 | cell-free assay |  |  | 0.5 µM | remaining signal | 105%
O=C(Nc1cnn(-c2csc(C(=O)NC3COC3)c2)c1)Nc1ccccc1Cl | enzyme activity | inhibitor |  | 5 µM | remaining activity | 99.8%
